The values below come from ChEMBL document CHEMBL4390639, “Design, Synthesis, and Biological Evaluation of Novel Allosteric Protein Disulfide Isomerase Inhibitors” (J Med Chem, 2019).

Active and inactive are the calls of the source. The rule behind the calls is not given here.

Data set [1] addresses T1, Protein disulfide-isomerase (Homo sapiens, UniProt P07237). Put plainly: Inhibition of recombinant human N-terminal His-tagged PDI expressed in Escherichia coli BL21 (DE3) pLysS assessed as reduction in enzyme-mediated bovine insulin aggregation.
Target sequence in this assay (P07237 whole entry): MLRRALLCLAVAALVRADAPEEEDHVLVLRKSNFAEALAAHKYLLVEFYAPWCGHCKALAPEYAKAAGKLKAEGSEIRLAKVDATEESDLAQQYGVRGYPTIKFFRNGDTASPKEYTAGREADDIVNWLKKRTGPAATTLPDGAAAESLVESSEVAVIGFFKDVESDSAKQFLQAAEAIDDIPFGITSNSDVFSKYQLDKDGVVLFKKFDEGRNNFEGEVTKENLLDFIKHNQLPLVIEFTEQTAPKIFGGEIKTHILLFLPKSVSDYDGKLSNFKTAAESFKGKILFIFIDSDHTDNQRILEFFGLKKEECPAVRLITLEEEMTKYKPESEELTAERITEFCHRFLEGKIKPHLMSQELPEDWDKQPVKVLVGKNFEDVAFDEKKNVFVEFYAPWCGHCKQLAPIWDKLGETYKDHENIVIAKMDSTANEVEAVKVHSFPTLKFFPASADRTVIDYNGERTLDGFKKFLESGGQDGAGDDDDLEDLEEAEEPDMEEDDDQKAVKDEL
The nature of data set [2]: Solubility of the compound in DMSO. The format is physicochemical.
The subject of data set [3] is U-87 MG. Put plainly: Cytotoxicity against human U87MG cells assessed as inhibition of cell growth measured after 72 hrs by MTT assay. The format is functional, cell-based, U-87MG ATCC. Particulars: u-87mg atcc. In a few lines:
(§1)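 A172 and NU04 cells were seeded at 4000 cells/well and U87MG at 5000 cells/well, incubated overnight at 37 °C, 5% CO2, then exposed to compound or vehicle for 72 h. MTT (3 mg/mL) was added for 4 h, formazan was dissolved in DMSO, and absorbance was read at 570 nm. IC50 came from nonlinear regression; mean ± SD of at least three experiments.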
A general note: Tetrazolium dyes change colour on reduction, which living cells bring about.

For data set [4], the system named is A 172. Put plainly: Cytotoxicity against human A172 cells assessed as inhibition of cell growth measured after 72 hrs by MTT assay. The format is functional, cell-based. Particulars: a 172. The method, boiled down: as §1
Data set [5] is described as follows: Cytotoxicity against human NU04 cells assessed as inhibition of cell growth measured after 72 hrs by MTT assay. The data set is classed as functional, cell-based. In a few lines: as §1
For data set [6], the system named is U-87 MG. In words: Inhibition of colony formation in human U87MG cells […] by crystal violet staining based assay. Particulars: U-87MG ATCC. The format is functional, cell-based. The method, boiled down: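 Clonogenicity: U87MG cells seeded at 200 cells/well, left overnight, treated 24 h, then medium replaced and cells grown ten days. Stained 30 min with crystal violet, washed, imaged; normalized well intensity from three independent experiments.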

The target of data set [7] is T1, Protein disulfide-isomerase. In words: Binding affinity to recombinant human N-terminal His-tagged PDI expressed in Escherichia coli BL21 (DE3) pLysS assessed as change in melting temperature at 100 uM by ROX dye based thermal shift assay. In a few lines:
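Purified wild-type, C53S/C397S or H256A PDI at 0.5 mg/mL in 50 mM Tris, pH 7.0, with or without 100 μM compound, was mixed with ROX dye in a 20 µL well. DMSO (5% in buffer) was the control. Samples were heated 25–99 °C at 1 °C/min, and the Boltzmann melting temperature shift versus DMSO was reported. Mean ± SD of three experiments.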
Target sequence in this assay (P07237 18-508 limits assumed): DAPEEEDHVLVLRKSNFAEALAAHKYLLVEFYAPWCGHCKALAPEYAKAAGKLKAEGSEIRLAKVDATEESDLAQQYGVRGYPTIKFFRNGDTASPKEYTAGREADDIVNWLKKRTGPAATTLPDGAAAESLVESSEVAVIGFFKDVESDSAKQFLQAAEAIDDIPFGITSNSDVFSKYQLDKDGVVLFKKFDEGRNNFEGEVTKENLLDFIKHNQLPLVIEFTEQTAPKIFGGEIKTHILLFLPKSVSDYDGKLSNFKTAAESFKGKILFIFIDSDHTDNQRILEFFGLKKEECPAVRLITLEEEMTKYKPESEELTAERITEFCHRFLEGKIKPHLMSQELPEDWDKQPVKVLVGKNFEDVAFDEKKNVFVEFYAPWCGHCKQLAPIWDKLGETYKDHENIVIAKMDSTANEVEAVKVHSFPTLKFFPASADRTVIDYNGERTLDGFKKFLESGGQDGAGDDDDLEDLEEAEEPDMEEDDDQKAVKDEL

The target of data set [8] is Eukaryotic translation initiation factor 2 subunit 1 (Homo sapiens) (UniProt P05198). Put plainly: Induction of EIF2alpha phosphorylation in human U87MG cells at 1 uM measured after 2 hrs by Western blot analysis. The data set is classed as cell-based. The method, boiled down:
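eIF2α phosphorylation in U87MG cells after 2 h with 1 µM PACMA31 or 20 µM analogues; tunicamycin 10 µg/mL as comparator. Lysates (Tris/NaCl/Triton/SDS, sonicated) quantified by BCA; 30 µg protein separated on 10% gels, blotted to PVDF, probed for phospho-eIF2α, detected by fluorescence.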
(In general: A western blot detects proteins with antibodies after separation by electrophoresis.)

Data set [9] has as its system U-87 MG. In words: Induction of endoplasmic reticulum stress in human U87MG cells assessed as increase in GRP78 expression at 1 uM measured after 24 hrs by Western blot analysis. The data set is classed as functional, cell-based. Particulars: U-87MG ATCC. In a few lines: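 ER-stress immunoblot: 0.5 x 10^6 U87MG cells/well treated for 24 h with 20 µM analogues, 1 µM PACMA31 or DMSO; tunicamycin 10 µg/mL for 2 or 24 h as positive control. Lysis in Tris/NaCl/Triton/SDS buffer with sonication; 30 µg protein on 10% gels, transferred to PVDF, GRP78 probed, fluorescence imaging.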

Data set [10] concerns the target Eukaryotic translation initiation factor 2 subunit 1 (Homo sapiens) (UniProt P05198). Put plainly: Induction of EIF2alpha phosphorylation in human A172 cells at 1 uM measured after 2 hrs by Western blot analysis. The data set is classed as cell-based.
Data set [11] has as its system A 172. In words: Induction of endoplasmic reticulum stress in human A172 cells assessed as increase in GRP78 expression at 1 uM measured after 24 hrs by Western blot analysis. The format is functional, cell-based.
Data set [12] has as its system A 172. In words: Antimigratory activity against human A172 cells assessed as reduction in cell migration towards wound area measured after 24 hrs by Giemsa staining based microscopic analysis. The format is functional. In a few lines:
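A172 cells plated at 50,000 cells/well, incubated overnight at 37 °C, 5% CO2, then held 24 h in serum-free DMEM. A scratch was made, compounds were added, and cells grew 24 h until DMSO-control wells closed. Cells were Giemsa-stained and imaged at 10X.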

The test system of data set [13] is A 172. Put plainly: Antimigratory activity against human A172 cells at 30 uM measured after 4 hrs by Giemsa staining based transwell migration assay. The format is functional, cell-based. In a few lines:
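A172 cells (1 x 10^5) were treated with compound and seeded into inserts with 8.0 μm PET membrane in serum-free medium. DMEM with 10% FBS was in the lower well; wells without FBS served as control. After 4 h, migrated cells were Giemsa-stained and imaged at 10X, 5 fields per well.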

For data set [14], the target named is 72 kDa type IV collagenase (Homo sapiens) (UniProt P08253). Put plainly: Inhibition of MMP2 activity in human U87MG cells at 0.25 uM […] by gelatin zymographic method. The data set is classed as cell-based.
72 kDa type IV collagenase (Homo sapiens), sequence (P08253 110-660 limits assumed): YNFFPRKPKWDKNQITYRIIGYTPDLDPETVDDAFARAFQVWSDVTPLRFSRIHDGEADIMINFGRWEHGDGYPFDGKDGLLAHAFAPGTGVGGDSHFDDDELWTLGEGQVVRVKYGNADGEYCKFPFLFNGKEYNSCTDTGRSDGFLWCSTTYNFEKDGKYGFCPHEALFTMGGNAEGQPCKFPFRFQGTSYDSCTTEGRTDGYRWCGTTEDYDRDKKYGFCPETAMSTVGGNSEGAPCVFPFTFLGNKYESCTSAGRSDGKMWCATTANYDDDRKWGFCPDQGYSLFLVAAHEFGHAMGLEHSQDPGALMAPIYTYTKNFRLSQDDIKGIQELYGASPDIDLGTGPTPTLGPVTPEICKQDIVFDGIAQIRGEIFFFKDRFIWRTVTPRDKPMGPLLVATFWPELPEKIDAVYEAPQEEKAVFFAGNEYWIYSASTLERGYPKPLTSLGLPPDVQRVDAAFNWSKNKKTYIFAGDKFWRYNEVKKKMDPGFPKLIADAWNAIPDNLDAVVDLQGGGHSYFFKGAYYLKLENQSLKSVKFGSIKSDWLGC
Data set [15] relates to U-87 MG. Put plainly: Down regulation of cleaved MMP2 expression in human U87MG cells at 0.25 uM measured after 24 hrs by Western blot analysis. The data set is classed as functional, cell-based. The settings on record: U-87MG ATCC.
The test system of data set [16] is U-87 MG. Put plainly: Down regulation of MMP9 expression in human U87MG cells at 0.25 uM measured after 24 hrs by Western blot analysis. The data set is classed as functional, cell-based. Particulars: U-87MG ATCC.
In data set [17] the test system is D54 cell line. In words: Inhibition of colony formation in 1 to 6 Gy-irradiated human D54 cells at 0.05 uM measured after 10 to 12 days by crystal violet staining based assay. The format is functional, cell-based. In a few lines: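 D54 cells irradiated at 0, 1, 2, 4 or 6 Gy and plated immediately at 200–1000 cells/well according to dose. Treated with DMSO, 0.05 μM PACMA31 or 1 μM compounds, grown 10–12 days, then colonies stained with 0.1% crystal violet.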

In data set [18] the target is T1, Protein disulfide-isomerase. In words: Inhibition of recombinant human N-terminal His-tagged PDI expressed in Escherichia coli BL21 (DE3) pLysS at 100 uM measured after 1 hr by ANS dye based fluorescence spectra analysis. In a few lines: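 ANS spectral scan: PDI incubated with 100 μM compounds or matching DMSO in TBS for 1 h at 37 °C. ANS then added and incubated 20 min at 25 °C in the dark. Fluorescence spectrum recorded with excitation 370 nm, emission 400–700 nm.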
Target sequence in this assay (P07237 18-508 limits assumed): as the sequence (P07237 18-508 limits assumed) above

Data set [19] has the same target. Put plainly: Inhibition of recombinant human N-terminal His-tagged PDI expressed in Escherichia coli BL21 (DE3) pLysS assessed as reduction in enzyme-mediated bovine insulin aggregation at 40 uM measured after 1 hr in presence of 5 mM NAC. The method, boiled down: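 Compounds pretreated with NAC for 30 min at 37 °C, then added to the insulin reductase assay at final 40 μM compound with 0, 1, 2 or 5 mM NAC. The assay uses 0.4 μM PDI preincubated 1 h at 37 °C, then DTT and bovine insulin, read at 620 nm, with % activity at 80 min.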
Target sequence in this assay (P07237 18-508 limits assumed): as above

Eukaryotic translation initiation factor 2 subunit 1 (Homo sapiens), sequence (P05198 whole entry): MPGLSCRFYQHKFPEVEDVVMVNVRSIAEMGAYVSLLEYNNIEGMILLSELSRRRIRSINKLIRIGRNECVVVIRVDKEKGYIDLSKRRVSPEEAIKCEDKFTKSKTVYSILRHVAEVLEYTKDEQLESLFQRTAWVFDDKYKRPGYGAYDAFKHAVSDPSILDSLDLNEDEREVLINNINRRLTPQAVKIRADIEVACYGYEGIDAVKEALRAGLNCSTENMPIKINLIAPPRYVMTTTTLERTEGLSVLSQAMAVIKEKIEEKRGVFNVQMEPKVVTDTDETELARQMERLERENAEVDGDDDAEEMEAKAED

By IC50 is commonly meant the concentration at which inhibition is half-maximal. Take `N#Cc1cccc(/C=C/C(=O)c2ccc(S(=O)(=O)NC3CC3)cc2)c1`: the 50% inhibitory concentration (IC50) in [1] is 1.05 µM; in data set [3], “Nd(Insoluble)”; in data set [4], “Nd(Insoluble)”; in [5], “Nd(Insoluble)”. The solubility result in data set [2] is recorded as “Insoluble”.

What is called ΔTm is the shift of the melting midpoint relative to a reference. On to `C#CC(=O)N(c1ccc(OC)cc1OC)C(C(=O)NCC(=O)OCC)c1cccs1` (stereo not given), for which the IC50 in data set [1] came out at 10.8 µM. The inhibition entry in data set [6] was “Dose-dependent effect”. In data set [7], the ΔTm is 0.03 °C. The outcome in data set [8] and in data set [10] was inactive. The outcome in data set [9], in data set [11], in data set [13], in [15] and in data set [16] was Active. For the same compound, the Activity result in data set [12] was “Dose-dependent effect”. For the same compound, in data set [14], the inhibition entry is “Active”. Further, the inhibition result in data set [17], in data set [18] and in [19] was “inactive” each time.
